Here are results for six compounds from ChEMBL document CHEMBL1135184, “2,4-Disubstituted pyrroles: synthesis, traceless linking and pharmacological investigations leading to the dopamine D4 receptor partial agonist FAUC 356” (Bioorg Med Chem Lett, 2002).

The target of experiment [1] is 5-hydroxytryptamine receptor 2A (Sus scrofa, UniProt P50129). Nature of the experiment: Ability to displace [3H]-Ketanserin radioligand from porcine 5-hydroxytryptamine 2A receptor.
For experiment [2], the target named is T1, D(2) dopamine receptor (Homo sapiens, UniProt P14416). The experiment in a line: Ability to displace […] radioligand from cloned human Dopamine receptor D2 in CHO cells. Format: cell-based.
The target of experiment [3] is T1, D(2) dopamine receptor. The experiment in a line: Ability to displace [3H]spiperone radioligand from cloned human Dopamine receptor D2 in CHO cells. It is filed as cell-based.
For the next experiment, the target named is D(1A) dopamine receptor (Bos taurus, UniProt Q95136). The experiment in a line: Ability to displace [3H]SCH-23,390 radioligand from bovine Dopamine receptor D1.
The target of experiment [4] is T2, D(4) dopamine receptor (Homo sapiens, UniProt P21917).
T2 sequence (P21917 whole entry): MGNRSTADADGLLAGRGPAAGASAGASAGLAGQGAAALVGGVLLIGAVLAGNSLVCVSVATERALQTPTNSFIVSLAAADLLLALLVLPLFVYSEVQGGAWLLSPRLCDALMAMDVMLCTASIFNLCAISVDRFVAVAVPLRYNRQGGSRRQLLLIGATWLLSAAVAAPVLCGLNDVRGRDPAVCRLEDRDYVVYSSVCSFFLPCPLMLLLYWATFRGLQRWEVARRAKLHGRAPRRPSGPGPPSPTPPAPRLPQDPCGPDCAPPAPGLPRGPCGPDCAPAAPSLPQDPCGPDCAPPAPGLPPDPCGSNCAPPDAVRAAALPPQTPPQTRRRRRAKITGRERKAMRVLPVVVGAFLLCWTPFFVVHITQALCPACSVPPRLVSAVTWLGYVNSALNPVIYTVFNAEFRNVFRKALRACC
Nature of the experiment: Ability to displace [3H]spiperone radioligand from cloned human Dopamine receptor D4 in CHO cells. Format: cell-based.

For a further experiment, the target named is D(3) dopamine receptor (Homo sapiens, UniProt P35462). Nature of the experiment: Ability to displace [3H]spiperone radioligand from cloned human Dopamine receptor D3 in CHO cells. It is filed as cell-based. In short, it runs like this:
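Human D3 receptor stably expressed in CHO cells, membranes labelled with [3H]spiperone in a competition format.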

For experiment [5], the target named is T2, D(4) dopamine receptor. The experiment in a line: Effective concentration of compound required against human Dopamine D4.2 receptor. It is filed as functional.
For experiment [6], the target named is T3, D(4) dopamine receptor (Homo sapiens) (UniProt P21917).
T3 sequence (whole entry): T2 sequence (P21917 whole entry)

T1 sequence (P14416 whole entry): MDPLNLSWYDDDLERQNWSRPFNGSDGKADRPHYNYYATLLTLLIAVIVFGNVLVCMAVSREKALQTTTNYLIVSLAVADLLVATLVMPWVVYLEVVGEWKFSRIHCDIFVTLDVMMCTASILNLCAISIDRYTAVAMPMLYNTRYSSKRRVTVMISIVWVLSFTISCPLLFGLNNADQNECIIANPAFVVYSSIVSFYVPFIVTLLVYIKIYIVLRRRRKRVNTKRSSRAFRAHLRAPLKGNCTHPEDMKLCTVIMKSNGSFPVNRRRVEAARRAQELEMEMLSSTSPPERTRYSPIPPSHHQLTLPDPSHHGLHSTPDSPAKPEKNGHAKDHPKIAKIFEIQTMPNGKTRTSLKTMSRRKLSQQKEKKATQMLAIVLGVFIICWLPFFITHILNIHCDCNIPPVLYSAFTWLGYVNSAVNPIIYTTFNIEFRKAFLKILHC
Chain of D(3) dopamine receptor (P35462 whole entry): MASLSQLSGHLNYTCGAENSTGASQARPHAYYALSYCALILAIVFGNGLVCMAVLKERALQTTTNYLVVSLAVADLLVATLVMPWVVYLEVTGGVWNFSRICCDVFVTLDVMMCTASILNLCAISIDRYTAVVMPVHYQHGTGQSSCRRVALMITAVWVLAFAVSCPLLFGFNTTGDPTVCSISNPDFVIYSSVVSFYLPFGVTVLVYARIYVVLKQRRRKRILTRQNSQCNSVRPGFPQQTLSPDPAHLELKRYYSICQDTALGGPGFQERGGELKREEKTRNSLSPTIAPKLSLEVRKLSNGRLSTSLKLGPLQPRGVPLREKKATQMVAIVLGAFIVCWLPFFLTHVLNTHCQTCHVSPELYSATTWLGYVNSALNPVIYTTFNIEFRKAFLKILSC
Chain of 5-hydroxytryptamine receptor 2A (P50129 whole entry): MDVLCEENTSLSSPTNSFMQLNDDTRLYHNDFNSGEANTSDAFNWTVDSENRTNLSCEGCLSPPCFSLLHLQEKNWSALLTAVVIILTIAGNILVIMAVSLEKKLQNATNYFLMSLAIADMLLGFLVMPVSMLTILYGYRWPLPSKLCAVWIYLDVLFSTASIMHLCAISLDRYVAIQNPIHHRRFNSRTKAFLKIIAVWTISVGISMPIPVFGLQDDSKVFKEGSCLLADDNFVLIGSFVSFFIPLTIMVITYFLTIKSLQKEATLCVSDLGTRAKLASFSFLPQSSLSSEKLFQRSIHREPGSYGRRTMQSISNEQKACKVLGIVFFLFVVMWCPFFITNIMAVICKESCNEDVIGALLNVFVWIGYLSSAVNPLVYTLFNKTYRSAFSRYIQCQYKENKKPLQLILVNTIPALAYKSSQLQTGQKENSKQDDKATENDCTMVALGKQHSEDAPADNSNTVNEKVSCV
Chain of D(1A) dopamine receptor (Q95136 whole entry): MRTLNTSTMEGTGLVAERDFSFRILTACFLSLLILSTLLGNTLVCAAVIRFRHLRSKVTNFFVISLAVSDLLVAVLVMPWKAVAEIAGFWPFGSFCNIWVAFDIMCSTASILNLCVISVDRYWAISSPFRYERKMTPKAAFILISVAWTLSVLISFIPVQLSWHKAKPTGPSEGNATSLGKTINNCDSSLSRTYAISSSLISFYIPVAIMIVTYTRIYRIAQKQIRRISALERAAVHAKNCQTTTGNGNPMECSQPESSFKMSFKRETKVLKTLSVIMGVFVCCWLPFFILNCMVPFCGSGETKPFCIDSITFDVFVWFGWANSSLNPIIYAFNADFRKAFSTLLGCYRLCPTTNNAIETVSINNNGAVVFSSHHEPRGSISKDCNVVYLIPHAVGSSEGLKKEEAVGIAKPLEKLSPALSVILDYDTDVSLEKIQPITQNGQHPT

As usually defined, the Ki is a measure of affinity in units of concentration, obtained from inhibition or displacement. Read a low Ki as higher affinity. What is called EC50 is the concentration at which the effect is half-maximal. As to `N#Cc1c[nH]c(CN2CCN(c3ccccc3)CC2)c1`, the inhibition constant Ki in experiment [1] came out at 610 nM; on D(2) dopamine receptor [2], 3700 nM; at D(2) dopamine receptor [3] it was 8000 nM; on D(1A) dopamine receptor it was 4600 nM; on D(4) dopamine receptor [4], 21 nM; on D(3) dopamine receptor, 1800 nM. Also, a half-maximal effect at D(4) dopamine receptor [5] (EC50) was put at 5.6 nM.
With `c1ccc(N2CCN(Cc3ccc[nH]3)CC2)cc1`, the Ki on D(2) dopamine receptor [2] is 3100 nM; at D(2) dopamine receptor [3], 3000 nM; at D(1A) dopamine receptor it was 5400 nM; on D(4) dopamine receptor [4], 100 nM; at D(3) dopamine receptor, 570 nM.
As to `N#Cc1cc(CN2CCN(c3ccccc3)CC2)c[nH]1`, the Ki in experiment [1] amounted to 450 nM; at D(2) dopamine receptor [2], 2400 nM; on D(2) dopamine receptor [3], 3400 nM; at D(1A) dopamine receptor it was 1200 nM; on D(4) dopamine receptor [4] it was 18 nM; at D(3) dopamine receptor, 720 nM. The midpoint of the response in experiment [6], the EC50, lay at 7.8 nM.
With `C#Cc1c[nH]c(CN2CCN(c3ccccc3)CC2)c1`, the Ki in experiment [1] amounted to 380 nM; at D(2) dopamine receptor [2], 770 nM; on D(2) dopamine receptor [3], 580 nM; at D(1A) dopamine receptor, 2000 nM; on D(4) dopamine receptor [4] it was 5.9 nM; at D(3) dopamine receptor, 850 nM. Besides, on D(4) dopamine receptor [5], the EC50 is 1.9 nM.
On to `C(#Cc1c[nH]c(CN2CCN(c3ccccc3)CC2)c1)c1ccccc1`, for which the Ki at D(2) dopamine receptor [2] was found to be 760 nM; at D(2) dopamine receptor [3] it was 550 nM; on D(1A) dopamine receptor, 2700 nM; at D(4) dopamine receptor [4], 83 nM; on D(3) dopamine receptor it was 670 nM.
As to `c1ccc(-c2c[nH]c(CN3CCN(c4ccccc4)CC3)c2)cc1`, the Ki in experiment [1] is 1300 nM; at D(2) dopamine receptor [2], 230 nM; on D(2) dopamine receptor [3], 170 nM; on D(1A) dopamine receptor, 2100 nM; on D(4) dopamine receptor [4], 12 nM; on D(3) dopamine receptor, 540 nM. It took 6.8 nM to reach a half-maximal effect on D(4) dopamine receptor [5] (EC50).
